# Measurements taken from ChEMBL document CHEMBL4425110, “ICI 56,780 Optimization: Structure-Activity Relationship Studies of 7-(2-Phenoxyethoxy)-4(1H)-quinolones with Antimalarial Activity” (J Med Chem, 2016).
# Experiments:
# Plasmodium berghei = assay: Antimalarial activity against Plasmodium berghei; assay type: functional, organism-based
# Method in brief: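 In vitro liver-stage (exoerythrocytic) assay against P. berghei; the value is the EC50 (nM).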
# [1] = Liver blood index, ratio of EC50 for Plasmodium falciparum TM90-C2B to EC50 for Plasmodium berghei; assay type: functional
# Method in brief: (§1)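 Liver-stage EC50 measured in vitro against P. berghei. Liver blood index is the blood-stage EC50 divided by the P. berghei EC50, using either W2 or TM90-C2B as the blood-stage strain.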
# J774 = assay: Cytotoxicity against mouse J774 cells; assay type: cell-based
# Plasmodium falciparum [2] = assay: Antimalarial activity against Plasmodium falciparum TM90-C2B; assay type: functional, organism-based
# Plasmodium falciparum [3] = assay: Antimalarial activity against Plasmodium falciparum W2; assay type: functional, organism-based
# [4] = Liver blood index, ratio of EC50 for Plasmodium falciparum W2 to EC50 for Plasmodium berghei; assay type: functional; method in brief: as §1
# Plasmodium falciparum [5] = assay: Resistance index, ratio of EC50 for Plasmodium falciparum TM90-C2B to EC50 for Plasmodium falciparum W2; assay type: functional
SMILES,EC50 (Plasmodium berghei),Ratio EC50 [1],EC50 (J774),EC50 (Plasmodium falciparum [2]),EC50 (Plasmodium falciparum [3]),Ratio EC50 [4],Ratio EC50 (Plasmodium falciparum [5])
CCCCc1cc2c(=O)c(C(=O)OCC)c[nH]c2cc1OCCOc1ccccc1,0.007 nM,14300,> 20000 nM,100 nM,0.143 nM,19.6,699
COC(=O)c1c[nH]c2ccc(Cl)cc2c1=O,46.6 nM,1760,> 20000 nM,82200 nM,614 nM,13.2,134
CCCCc1cc2c(=O)c(C(C)=O)c[nH]c2cc1OCCOc1ccccc1,–,–,–,378 nM,9.67 nM,–,39.1
COC(=O)c1c[nH]c2cc(OCCOc3ccccc3)c(OC)cc2c1=O,17.5 nM,0.634,> 20000 nM,11.1 nM,6.93 nM,0.396,1.6
CCCc1cc2c(=O)c(C(=O)OC)c[nH]c2cc1OCCOc1ccccc1,< 0.06 nM,–,> 20000 nM,42.4 nM,0.157 nM,–,270
COC(=O)c1c[nH]c2cc(F)ccc2c1=O,> 100 nM,–,> 20000 nM,395 nM,26.2 nM,–,15.1
COC(=O)c1c[nH]c2cc(OCCOc3ccccc3)ccc2c1=O,0.286 nM,257,> 20000 nM,73.6 nM,2.8 nM,9.79,26.3
CCCCc1cc2c(=O)cc[nH]c2cc1OCCOc1ccccc1,5.82 nM,73.9,> 20000 nM,430 nM,328 nM,56.4,1.31
CCc1ccc2[nH]cc(C(=O)OC)c(=O)c2c1,–,–,> 20000 nM,> 10800 nM,145 nM,–,>74.5
CCCCCc1cc2c(=O)c(C(=O)OC)c[nH]c2cc1OCCOc1ccccc1,< 0.56 nM,–,> 20000 nM,68.7 nM,0.183 nM,–,375
COC(=O)c1c[nH]c2ccc(OC)cc2c1=O,79.6 nM,–,6180 nM,> 10700 nM,482 nM,6.05,>22.2
CCCCc1cc2c(=O)c(C(=O)NC(C)C)c[nH]c2cc1OCCOc1ccccc1,–,–,> 20000 nM,5140 nM,3340 nM,–,1.54
CCCCc1ccc2[nH]ccc(=O)c2c1,395 nM,–,> 20000 nM,> 12400 nM,352 nM,0.89,>35.2
CCCCc1ccc2[nH]cc(C(=O)OC)c(=O)c2c1,0.819 nM,271,> 20000 nM,222 nM,1.58 nM,1.93,141
CCCCc1cc2c(=O)c(C#N)c[nH]c2cc1OCCOc1ccccc1,6.09 nM,521,> 20000 nM,3170 nM,97.2 nM,15.7,32.6
CCc1cc2c(=O)c(C(=O)OC)c[nH]c2cc1OCCOc1ccccc1,0.737 nM,88.6,> 20000 nM,65.3 nM,0.461 nM,0.626,142
COC(=O)c1c[nH]c2cc(OCCOc3ccccc3)c(C)cc2c1=O,152 nM,3.28,> 20000 nM,499 nM,2.01 nM,0.013,248

SMILES,EC50 (Plasmodium berghei),Ratio EC50 [1],EC50 (J774),EC50 (Plasmodium falciparum [2]),EC50 (Plasmodium falciparum [3]),Ratio EC50 [4],Ratio EC50 (Plasmodium falciparum [5])
CCOc1ccc2[nH]cc(C(=O)OC)c(=O)c2c1,–,–,> 20000 nM,> 10100 nM,292 nM,–,>34.6
CCCCc1cc2c(=O)c(C(=O)NCC)c[nH]c2cc1OCCOc1ccccc1,–,–,> 20000 nM,> 6120 nM,206 nM,–,>29.7
COC(=O)c1c[nH]c2cc(Cl)ccc2c1=O,–,–,> 20000 nM,5800 nM,2360 nM,–,2.46
COC(=O)c1c[nH]c2cc(OCCOc3ccccc3)c(Br)cc2c1=O,0.336 nM,2520,> 20000 nM,847 nM,4.47 nM,13.3,189.5
CCCCc1cc2c(=O)c(I)c[nH]c2cc1OCCOc1ccccc1,2.55 nM,2.37,> 10000 nM,6.04 nM,1.23 nM,0.482,4.91
COC(=O)c1c[nH]c2ccc(Oc3ccccc3)cc2c1=O,–,–,> 20000 nM,7060 nM,381 nM,–,18.5
COC(=O)c1c[nH]c2cc(-c3ccccc3)ccc2c1=O,–,–,> 20000 nM,11300 nM,2560 nM,–,4.41
COC(=O)c1c[nH]c2ccc(Oc3ccc(F)cc3)cc2c1=O,–,–,> 20000 nM,5710 nM,117 nM,–,48.8
CCCCc1cc2c(=O)c(C(=O)N(C)C)c[nH]c2cc1OCCOc1ccccc1,122 nM,> 27.7,15300 nM,> 6120 nM,56.7 nM,0.46,>108
CCCCc1cc2c(=O)c(Br)c[nH]c2cc1OCCOc1ccccc1,18.7 nM,2.6,8070 nM,48.7 nM,4.64 nM,0.248,10.5
CCCCc1cc2c(=O)c(Cl)c(C)[nH]c2cc1OCCOc1ccccc1,11.2 nM,6.03,> 10000 nM,67.7 nM,6.92 nM,0.616,9.79
O=c1cc[nH]c2cc(OCCOc3ccccc3)ccc12,> 354 nM,–,> 20000 nM,7680 nM,5960 nM,–,1.29
COC(=O)c1c[nH]c2ccc(C(C)C)cc2c1=O,–,–,> 20000 nM,> 10200 nM,354 nM,–,>28.8
COC(=O)c1c[nH]c2ccccc2c1=O,3.65 nM,1810,> 20000 nM,6590 nM,200 nM,54.8,33
CCCCc1cc2c(=O)c(C(=O)O)c[nH]c2cc1OCCOc1ccccc1,0.267 nM,4160,> 20000 nM,1110 nM,64 nM,240,17.3
COC(=O)c1c[nH]c2cc(OCc3ccccc3)ccc2c1=O,–,–,18900 nM,8080 nM,1830 nM,–,4.42
COC(=O)c1c[nH]c2ccc(-c3ccccc3)cc2c1=O,> 179 nM,–,> 20000 nM,7180 nM,2090 nM,–,3.44
